Assay results published in ChEMBL document CHEMBL3351278, “Pyridine-3-carboxamide-6-yl-ureas as novel inhibitors of bacterial DNA gyrase: structure based design, synthesis, SAR and antimicrobial activity” (Eur J Med Chem, 2014).
In brackets after ≈: the same amount, converted by molar mass.

Tests used:
[1] = test system: Enterococcus faecalis; test: Antibacterial activity against Enterococcus faecalis ATCC 29212 incubated for 24 hrs by broth microdilution method; type: functional; conditions: ATCC 29212, 24 h
[2] = molecular target: DNA gyrase (Escherichia coli, UniProt P0AES4+P0AES6); test: Inhibition of Escherichia coli GyrB A2B2 subunits assessed reduction in DNA supercoiling activity by malachite green dye based by spectrophotometry; type: protein-complex assay
How it was run: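 Inhibition was measured as loss of ATPase activity of the E. coli GyrB enzyme and reported as IC50.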

[3] = test system: Staphylococcus aureus; test: Antibacterial activity against Staphylococcus aureus ATCC 29213 incubated for 24 hrs by broth microdilution method; type: functional; conditions: ATCC 29213, 24 h
[4] = test system: Haemophilus influenzae; test: Antibacterial activity against Haemophilus influenzae ATCC 49247 incubated for 24 hrs by broth microdilution method; type: functional; conditions: ATCC 49247, 24 h
[5] = Retention time of the compound by HPLC method; type: physicochemical
[6] = test system: Streptococcus pyogenes; test: Antibacterial activity against Streptococcus pyogenes ATCC 51339 incubated for 24 hrs by broth microdilution method; type: functional; conditions: ATCC 51339, 24 h
[7] = test system: Staphylococcus aureus; test: Antibacterial activity against Staphylococcus aureus ATCC 29213 expressing GyrB T173N mutant incubated for 24 hrs by broth microdilution method; type: functional; conditions: ATCC 29213, 24 h
[8] = test system: Streptococcus pyogenes; test: Antibacterial activity against Streptococcus pyogenes ATCC 51339 expressing ParE A53S mutant incubated for 24 hrs by broth microdilution method; type: functional; conditions: ATCC 51339, 24 h

Compound | MIC [1] [µg/mL] | IC50 [2] [µM] | MIC [3] [µg/mL] | MIC [4] [µg/mL] | Retention_time [5] [min] | MIC [6] [µg/mL] | MIC [7] [µg/mL] | MIC [8] [µg/mL]
CCNC(=O)Nc1ccc(C(=O)Nc2cccc(C(N)=O)c2)cn1 | > 256 | 24.5 | > 256 | > 256 | 1.44 | > 256 | – | –
CCNC(=O)Nc1ccc(C(=O)Nc2cccc(CC)c2)cn1 | > 256 | 40.4 | > 256 | > 256 | 1.84 | > 256 | – | –
CCNC(=O)Nc1ccc(C(=O)Nc2cccc(C)c2)cn1 | 32 (≈ 107 µM) | 3.4 | 32 (≈ 107 µM) | > 64 | 1.76 | 32 (≈ 107 µM) | > 64 | > 64
CCNC(=O)Nc1ccc(C(=O)NC2CCCCC2)cn1 | > 64 | 23.1 | > 64 | > 64 | 1.67 | > 64 | – | –
CCNC(=O)Nc1ccc(C(=O)Nc2cccc(Cl)c2)cn1 | 16 (≈ 50.2 µM) | 1.6 | 16 (≈ 50.2 µM) | > 64 | 1.84 | 16 (≈ 50.2 µM) | > 64 | > 64
CCNC(=O)Nc1ccc(C(=O)Nc2cc(C(=O)OC)ccn2)cn1 | > 64 | 14 | > 64 | > 64 | 1.66 | > 64 | – | –
CCNC(=O)Nc1ccc(C(=O)Nc2ccnc(C)c2)cn1 | > 64 | 5.3 | > 64 | > 64 | 1.24 | > 64 | – | –
CCNC(=O)Nc1cc(Nc2cccc(C)c2)c(C(=O)Nc2nccs2)cn1 | > 64 | 0.098 | > 64 | > 64 | 1.51 | > 64 | – | –
CCNC(=O)Nc1cc(N2CCN(C)CC2)c(C(=O)Nc2nccs2)cn1 | > 64 | 33.2 | > 64 | > 64 | 1.18 | > 64 | – | –
CCNC(=O)Nc1ccc(C(=O)Nc2cccc(F)c2)cn1 | 32 (≈ 106 µM) | 3 | 32 (≈ 106 µM) | > 64 | 1.74 | 32 (≈ 106 µM) | > 64 | > 64

Continued, in another order:

MIC [1] [µg/mL] | IC50 [2] [µM] | MIC [3] [µg/mL] | MIC [4] [µg/mL] | Retention_time [5] [min] | MIC [6] [µg/mL] | Compound | MIC [7] [µg/mL] | MIC [8] [µg/mL]
> 64 | 0.96 | > 64 | > 64 | 1.43 | > 64 | CCNC(=O)Nc1ccc(C(=O)Nc2ncc(C(=O)O)s2)cn1 | – | –
> 64 | 3.8 | > 64 | > 64 | 1.69 | 32 (≈ 103 µM) | CCNC(=O)Nc1ccc(C(=O)Nc2cccc(C#N)c2)cn1 | – | –
> 64 | 2.1 | > 64 | > 64 | 1.7 | > 64 | CCNC(=O)Nc1ccc(C(=O)Nc2ccccc2Cl)cn1 | – | –
> 64 | 2.12 | > 64 | > 64 | 1.7 | > 64 | CCNC(=O)Nc1cc(NC2CCCCC2)c(C(=O)Nc2cccc(C)c2)cn1 | – | –
256 (≈ 897 µM) | 6 | > 256 | > 256 | 1.25 | 32 (≈ 112 µM) | CCNC(=O)Nc1ccc(C(=O)Nc2cccnc2)cn1 | – | –
< 0.25 | < 0.75 | – | – | – | – | CCNC(=O)Nc1nc2cc(-c3cccnc3)cc(-c3ccccn3)c2s1 | – | –
0.5 (≈ 1.24 µM) | 0.099 | 1 (≈ 2.48 µM) | > 64 | 1.75 | 32 (≈ 79.3 µM) | CCNC(=O)Nc1cc(Nc2cccc(C)c2)c(C(=O)Nc2cccc(C)c2)cn1 | – | –
0.5 (≈ 1.32 µM) | 0.093 | 8 (≈ 21.2 µM) | > 64 | 1.38 | 1 (≈ 2.65 µM) | CCNC(=O)Nc1cc(Nc2cccnc2)c(C(=O)Nc2cccnc2)cn1 | – | –
4 (≈ 10.1 µM) | 0.81 | > 64 | > 64 | 1.88 | > 64 | CCNC(=O)Nc1cc(-c2ccccc2)c(C(=O)Nc2cccc(Cl)c2)cn1 | – | –
64 (≈ 174 µM) | 0.56 | > 64 | > 64 | 1.36 | 64 (≈ 174 µM) | CCNC(=O)Nc1cc(-c2cccnc2)c(C(=O)Nc2nccs2)cn1 | – | –
